Assays:
[1] = melting temperature; fluorescence melt of hairpins on a sequencing array, two-state fit, raised by 9.35 °C to match UV melts; conditions: sodium 0.088 M
Summary of the method: (§1)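 With Cy3 and quencher oligos annealed, library hairpins on a sequenced MiSeq flow cell were imaged for Cy3 fluorescence in 50 mM Na-HEPES pH 8.0, 25 mM NaCl, in 2.5 °C steps up to 60 °C. Melting temperature and folding enthalpy were derived from bootstrapped two-state fits of signals normalised to pre-quench Cy3 and to control constructs. Four replicates were combined by inverse variance, with fitted temperatures raised by 9.35 °C to match UV melts.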

[2] = folding enthalpy; higher = less favourable; fluorescence melt of hairpins on a sequencing array, two-state fit; conditions: sodium 0.088 M
Summary of the method: as §1

| Sequence | Tm [1] [°C] | folding enthalpy [2] [kcal/mol] |
| --- | --- | --- |
| CGACTCGGAAACGAATCG (((.(((....))).))) | 41.9 | -33.6 |
| GGCCGTGGAAACGCGGTC (.(((.(....).))).) | 52.5 | -30.3 |
| GTACACGAAAGTGATTAC ((((((....)))..))) | 27.4 | -14.6 |
| GATCTAATAGTAGATC ((((((....)))))) | 33.7 | -29.4 |
| GATCTGGGATCAGATC ((((((....)))))) | 53.3 | -40.7 |
| GTCCTTGGAAACAAGGAC (((((((....))))))) | 59.8 | -38.8 |
| GGAGTAGGAAACTATTCC (((.(((....))).))) | 37.5 | -21.4 |
| GATCCACTAGTGGATC ((((((....)))))) | 62.3 | -40.6 |
| GTTGACGAAAGTCTTAAC ((((((....)))..))) | 28.1 | -10 |
| GTACGAGGAAACCCGTAC (((((.(....).))))) | 46.5 | -30.8 |
| GGGTCTGGAAACGGACCC (((((.(....).))))) | 59.3 | -51.6 |
| GATCTAGGCTTAGATC ((((((....)))))) | 46.6 | -38.4 |
| GTCCTAACGAAAGTTGAC (((..(((....)))))) | 26.6 | -10.9 |
| GTGAACGGAAACGCTCAC ((((.((....)).)))) | 47.6 | -31.5 |
| GCTAGGGGAAACCTTAGC ((((.((....)).)))) | 44.5 | -33.7 |
| GAACCGGGAAACCGGTCC (.(((((....))))).) | 41.2 | -11.6 |
| GAGTGCCCGAAAGGGCTC (((..(((....)))))) | 35.5 | -6.67 |
| GCGGGCGAAAGCCCCCGC ((((((....)))..))) | 52.1 | -11.2 |
| GGCAACTCGAAAGAGGCC (((..(((....)))))) | 48.8 | -22.7 |
| GCATTACGAAAGTAGTGC (((.(((....))).))) | 52.4 | -31.7 |
| GATCAAAGGTTTGATC ((((((....)))))) | 44.8 | -32.4 |
| GAAGGTGAAAACCTTC ((((((....)))))) | 57.2 | -28.7 |
| GCTCCGCGAAAGCCGGGC ((.(.((....)).).)) | 50 | -16.4 |

| Sequence | Tm [1] [°C] | folding enthalpy [2] [kcal/mol] |
| --- | --- | --- |
| GTTCTCTCGAAAGAGAAC (((..(((....)))))) | 51.1 | -34.5 |
| GTCATTCGAAAGAACGAC (((.(((....))).))) | 41.1 | -31 |
| GCGACAATCGC ((((...)))) | 41.3 | -13.9 |
| GTTCTTCCGAAAGGAAAC (((..(((....)))))) | 27.5 | -13.6 |
| GCGTCGAGACGC ((((....)))) | 61 | -25.2 |
| GTTTGCGGAAACGCGAAC (((.(((....))).))) | 56.9 | -35.7 |
| GACTACGAAAGTATGGTC ((((((....)))..))) | 34.4 | -19.5 |
| GAGAGAACGAAAGTTCTC (((..(((....)))))) | 52.5 | -14.7 |
| GATCTCCTAGAGATC ((((((...)))))) | 53 | -35.1 |
| GGTGCAGGAAACTGCGTC (..((((....))))..) | 35.6 | -10.3 |
| GATCAAGCGTTGATC ((((((...)))))) | 40.2 | -29.6 |
| GCCAAACGAAAGTTCGGC (((.(((....))).))) | 51.3 | -36.8 |
| GATCCTGGAAACAGGACC (.(((((....))))).) | 40.1 | -14.4 |
| GTGAACGAAAGTTTTCAC ((((((....)))..))) | 31.1 | -15.6 |
| GAAGACGCGAAAGCGTTC (((..(((....)))))) | 32.1 | -7.5 |
| GTCTGGGAAACCAGAC ((((((....)))))) | 58.3 | -38.3 |
| GATCTCATGGGAGATC ((((((....)))))) | 54 | -37 |
| GCGAATCGTCGC ((((....)))) | 47.7 | -18 |
| GATCTATGCTTAGATC ((((((....)))))) | 44.5 | -35.8 |
| GAACGCGAAAGCGATTTC ((((((....)))..))) | 32.3 | -9.14 |
| GATCAGGCACTGATC ((((((...)))))) | 59.8 | -43.6 |
| GAAACCCGAAAGGGGTTC (((.(((....))).))) | 59.2 | -29 |
| GCTCGCGAAAGCGGGAGC ((((((....)))..))) | 55.1 | -15.7 |

| Sequence | Tm [1] [°C] | folding enthalpy [2] [kcal/mol] |
| --- | --- | --- |
| GTAAGAGGAAACTCTTGC (.(((((....))))).) | 38.7 | -25 |
| GGAGACGAAAGTCTATCC ((((((....)))..))) | 32.8 | -12.5 |
| GCACACCCGAAAGGGTGC (((..(((....)))))) | 38.6 | -5.94 |
| GGATTCGAAAGAAGTCC ((((((....))).))) | 36.7 | -17.2 |
| GTAAGGCCGAAAGGCTAC (((..(((....)))))) | 33.8 | -9.55 |
| GCAGTAGGAAACTATTGC (((.(((....))).))) | 42.6 | -26.9 |
| GCTCAGCGAAAGCTCAGC (((.(((....))).))) | 44.7 | -15 |
| GTGTTAGAAATAACAC ((((((....)))))) | 47.1 | -28.6 |
| GTTTAGACGAAAGTCAAC (((..(((....)))))) | 30.4 | -9.97 |
| GATCTACGCTTAGATC ((((((....)))))) | 43.4 | -35.4 |
| GTAAAAGAAATTTTAC ((((((....)))))) | 30.8 | -13 |
| GAGCCCGGAAACGAGCCC (.((.((....)).)).) | 29.1 | -14 |
| GGGAAGGCGAAAGCCCCC (((..(((....)))))) | 48.1 | -14 |
| GATCATAGGTATGATC ((((((....)))))) | 49.1 | -40.5 |
| GATCGAGGCCTCGATC ((((((....)))))) | 62.2 | -49.1 |
| CGCGGAACAGTCCGCG ((((((....)))))) | 67.2 | -33.1 |
| GTCAACGGAAACGTTAAC ((.((((....)))).)) | 33.7 | -17.6 |
| GATCCAATGCTGGATC ((((((....)))))) | 49.1 | -32.5 |
| GACTTTGGAAACAAAGTC (((((((....))))))) | 57.8 | -44.5 |
| GTAGTCTCGAAAGAGTAC (((..(((....)))))) | 31.9 | -17.3 |
| GCACCCGAAAGGGCTTGC ((((((....)))..))) | 46.6 | -14.9 |
| GGCCACGAAAGTGAGGCC ((((((....)))..))) | 58.3 | -26.9 |
| GCACTGCGAAAGCATGC (((.(((....)))))) | 53.1 | -20.7 |

| Sequence | Tm [1] [°C] | folding enthalpy [2] [kcal/mol] |
| --- | --- | --- |
| GGACCCGAAAGGGCTCC ((((((....))).))) | 58.6 | -23.1 |
| GTGCTGGGAAACCAGCGC (.(((((....))))).) | 61.6 | -29.5 |
| GCGAACTCGAAAGAGCGC (((..(((....)))))) | 49.3 | -27.6 |
| GCCGTGGGAAACCACAGC ((.((((....)))).)) | 49.4 | -18.6 |
| GATTTCGGAAACGAGATC (((.(((....))).))) | 41.6 | -30 |
| GCCACTGGAAACAGCGAC (.(.(((....))).).) | 26 | -13.9 |
| GGCTGAGGAAACTCGGTC (.(.(((....))).).) | 40.8 | -25 |
| GCAGACCGAAAGGTGTGC (((.(((....))).))) | 63 | -35.8 |
| GTTAAACGAAAGTTAAC (((.(((....)))))) | 34.6 | -17.2 |
| GCAGCTCGAAAGAGTTGC (((.(((....))).))) | 59.6 | -44.2 |
| GCACCCGAAAGGGATTGC ((((((....)))..))) | 42.3 | -18 |
| GCGGTGCGAAAGCAGTGC ((..(((....)))..)) | 63.6 | -23.5 |
| GGTCATCGAAAGATACC (((.(((....)))))) | 38.4 | -24.2 |
| GGCTTCGAAAGAATGGCC ((((((....)))..))) | 42.2 | -25.2 |
| GCTCCAGGAAACTGAAGC (((.(((....))).))) | 38.6 | -32.5 |
| CGCCCGGAAACGGAGGCG ((((((....)))..))) | 53.8 | -32.5 |
| GCTATCACGAAAGTGAGC (((..(((....)))))) | 36.1 | -14.1 |
| GTACGTGGAAACACATAC (((.(((....))).))) | 32.7 | -22.1 |
| GCCGGGCGAAAGCTCAGC ((.(.((....)).).)) | 44.4 | -16.9 |
| GTAAATACGAAAGTATAC (((..(((....)))))) | 25 | -9.48 |
| GACGGCGAAAGCCTCGTC ((((((....)))..))) | 56.4 | -13.1 |
| GCCTGGCCGAAAGGCGGC (((..(((....)))))) | 65.3 | -18.4 |
| GCTTCCGGAAACAGAAGC (((((.(....).))))) | 41.9 | -30.6 |

— the array DNA melting data of Ke et al. (doi:10.1101/2024.01.08.574731)
